Data: ChEMBL document CHEMBL1144169, “Synthesis and cytotoxic activity of heterocyclic ring-substituted betulinic acid derivatives” (Bioorg Med Chem Lett, 2008)
In brackets after ≈: the same amount, converted by molar mass.

How the values were obtained:
PA-1 = test: Cytotoxicity against human PA-1 cells after 72 hrs by MTT assay; assay type: functional, cell-based; conditions: PA-1, 72 h
In short: (§1)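 Cells harvested from 70–80% confluent cultures by trypsin/EDTA and seeded at 5000 cells/well in DMEM for 24 h. Compounds were dissolved in DMSO and diluted in medium to 0.5–20, with final DMSO below 1%. After 72 h at CO2, MTT was added for 3 h at 37 °C. Medium was replaced with DMSO and OD read at 540 nm. IC50 ± SD, three independent experiments.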

A549 = test: Cytotoxicity against human A549 cells after 72 hrs by MTT assay; assay type: functional, cell-based; conditions: A549, 72 h; in short: as §1
SW-620 = test: Cytotoxicity against human SW620 cells after 72 hrs by MTT assay; assay type: functional, cell-based; conditions: SW-620, 72 h; in short: as §1
MIA PaCa-2 [1] = test: Cytotoxicity against human MIA PaCa2 cells after 72 hrs by MTT assay; assay type: functional, cell-based; conditions: MIA PaCa-2, 72 h; in short: as §1
HBL-100 = test: Cytotoxicity against human HBL100 cells after 72 hrs by MTT assay; assay type: functional, cell-based; conditions: HBL-100, 72 h; in short: as §1
K562 = test: Cytotoxicity against human K-562 cells after 72 hrs by MTT assay; assay type: functional, cell-based; conditions: K562, 72 h
NIH3T3 [2] = test: Cytotoxicity against mouse NIH3T3 cells after 72 hrs by MTT assay; assay type: cell-based; conditions: NIH3T3, 72 h; in short: as §1
DU-145 = test: Cytotoxicity against human DU145 cells after 72 hrs by MTT assay; assay type: functional, cell-based; conditions: DU-145, 72 h; in short: as §1
NIH3T3 [3] = test: Selectivity index, ratio of IC50 for mouse NIH3T3 cells to IC50 for human SW620 cells; assay type: functional
MIA PaCa-2 [4] = test: Selectivity index, ratio of IC50 for mouse NIH3T3 cells to IC50 for human MIA PaCa2 cells; assay type: functional

Row | Compound | IC50 (PA-1) [µg/mL] | IC50 (A549) [µg/mL] | IC50 (SW-620) [µg/mL] | IC50 (MIA PaCa-2 [1]) [µg/mL] | IC50 (HBL-100) [µg/mL] | IC50 (K562) [µg/mL] | IC50 (NIH3T3 [2]) [µg/mL] | IC50 (DU-145) [µg/mL] | Ratio IC50 (NIH3T3 [3]) | Ratio IC50 (MIA PaCa-2 [4])
1 | C=C(C)[C@@H]1CC[C@]2(C(=O)O)CC[C@]3(C)[C@H](CC[C@@H]4[C@@]5(C)Cc6c(n(C)c7ccccc67)C(C)(C)[C@@H]5CC[C@]43C)[C@@H]12 | > 20 | 6.9 (≈ 12.7 µM) | > 20 | 5.34 (≈ 9.86 µM) | 19.5 (≈ 36 µM) | 7.73 (≈ 14.3 µM) | 15.1 (≈ 27.9 µM) | 20 (≈ 36.9 µM) |  | 
2 | C=C(C)[C@@H]1CC[C@]2(C(=O)O)CC[C@]3(C)[C@H](CC[C@@H]4[C@@]5(C)Cc6c([nH]c7cc(Cl)cc(Cl)c67)C(C)(C)[C@@H]5CC[C@]43C)[C@@H]12 | > 20 | 5.5 (≈ 9.22 µM) | > 20 | > 20 | > 20 | > 20 | 4.1 (≈ 6.87 µM) | > 20 |  | 
3 | CC(C)[C@@H]1CC[C@]2(C(=O)O)CC[C@]3(C)[C@H](CC[C@@H]4[C@@]5(C)Cc6c(n(C)c7ccccc67)C(C)(C)[C@@H]5CC[C@]43C)[C@@H]12 | > 20 | 6.5 (≈ 12 µM) | > 20 | 5.4 (≈ 9.93 µM) | 14.1 (≈ 26 µM) | 10.8 (≈ 20 µM) | > 20 | > 20 |  | 
4 | C=C(C)[C@@H]1CC[C@]2(C(=O)O)CC[C@]3(C)[C@H](CC[C@@H]4[C@@]5(C)Cc6c([nH]c7ccc(F)cc67)C(C)(C)[C@@H]5CC[C@]43C)[C@@H]12 | > 20 | 17.8 (≈ 32.6 µM) | 9.16 (≈ 16.8 µM) | 17.4 (≈ 31.9 µM) | > 20 | 10.9 (≈ 20.1 µM) | > 20 | > 20 |  | 
5 | C=C(C)[C@@H]1CC[C@]2(C(=O)O)CC[C@]3(C)[C@H](CC[C@@H]4[C@@]5(C)Cc6c([nH]c7c(F)cccc67)C(C)(C)[C@@H]5CC[C@]43C)[C@@H]12 |  | 3 (≈ 5.5 µM) | > 20 | 3.3 (≈ 6.05 µM) | 3.5 (≈ 6.41 µM) | 8.7 (≈ 15.9 µM) | 2.1 (≈ 3.85 µM) | > 20 |  | 
6 | CC(C)[C@@H]1CC[C@]2(C(=O)O)CC[C@]3(C)[C@H](CC[C@@H]4[C@@]5(C)Cc6c([nH]c7ccc(F)cc67)C(C)(C)[C@@H]5CC[C@]43C)[C@@H]12 | > 20 | 8.89 (≈ 16.2 µM) | 7.28 (≈ 13.3 µM) | 8.4 (≈ 15.3 µM) | > 20 | 14 (≈ 25.6 µM) | 14.6 (≈ 26.6 µM) | > 20 |  | 
7 | C=C(C)[C@@H]1CC[C@]2(C(=O)O)CC[C@]3(C)[C@H](CC[C@@H]4[C@@]5(C)Cc6c([nH]c7ccc(OC)cc67)C(C)(C)[C@@H]5CC[C@]43C)[C@@H]12 | 5.8 (≈ 10.4 µM) | 8.2 (≈ 14.7 µM) | 8.4 (≈ 15.1 µM) | 6.4 (≈ 11.5 µM) | 12.8 (≈ 22.9 µM) | > 20 | 7.5 (≈ 13.4 µM) | 5.75 (≈ 10.3 µM) |  | 
8 | C=C(C)[C@@H]1CC[C@]2(C(=O)NCC(=O)O)CC[C@]3(C)[C@H](CC[C@@H]4[C@@]5(C)Cc6c([nH]c7ccc(Cl)cc67)C(C)(C)[C@@H]5CC[C@]43C)[C@@H]12 | 6.66 (≈ 10.8 µM) | 12.4 (≈ 20 µM) | 10.4 (≈ 16.8 µM) | 10.7 (≈ 17.3 µM) | 16.5 (≈ 26.6 µM) | > 20 | 11.2 (≈ 18.1 µM) | 10.3 (≈ 16.7 µM) |  | 
9 | CC(C)[C@@H]1CC[C@]2(C(=O)O)CC[C@]3(C)[C@H](CC[C@@H]4[C@@]5(C)Cc6c(oc7ccccc67)C(C)(C)[C@@H]5CC[C@]43C)[C@@H]12 | > 20 | 7.1 (≈ 13.4 µM) | > 20 | 8.8 (≈ 16.6 µM) | > 20 | 15.3 (≈ 28.8 µM) | 20 (≈ 37.7 µM) | > 20 |  | 
10 | CC(C)[C@@H]1CC[C@]2(C(=O)O)CC[C@]3(C)[C@H](CC[C@@H]4[C@@]5(C)Cc6c([nH]c7ccc(Cl)cc67)C(C)(C)[C@@H]5CC[C@]43C)[C@@H]12 | 6.6 (≈ 11.7 µM) | 8.8 (≈ 15.6 µM) | 5.9 (≈ 10.5 µM) | 15.2 (≈ 26.9 µM) | > 20 | > 20 | 19 (≈ 33.7 µM) | 6.5 (≈ 11.5 µM) |  | 
11 | C=C(C)[C@@H]1CC[C@]2(C(=O)O)CC[C@]3(C)[C@H](CC[C@@H]4[C@@]5(C)Cc6c([nH]c7c(Cl)cccc67)C(C)(C)[C@@H]5CC[C@]43C)[C@@H]12 | 6.39 (≈ 11.4 µM) | 8.7 (≈ 15.5 µM) | 2 (≈ 3.56 µM) | 11.6 (≈ 20.6 µM) | 11.8 (≈ 21 µM) | 9.26 (≈ 16.5 µM) | 11.8 (≈ 21 µM) | 11.7 (≈ 20.7 µM) | 6 | 
12 | C=C(C)[C@@H]1CC[C@]2(C(=O)O)CC[C@]3(C)[C@H](CC[C@@H]4[C@@]5(C)CC[C@H](O)C(C)(C)[C@@H]5CC[C@]43C)[C@@H]12 [BETULINIC ACID] | 11.5 (≈ 25.2 µM) | 3 (≈ 6.57 µM) | 13.3 (≈ 29 µM) | 10.3 (≈ 22.6 µM) | 5.02 (≈ 11 µM) | 3.25 (≈ 7.12 µM) | 4.37 (≈ 9.57 µM) | > 20 |  | 
13 | C=C(C)[C@@H]1CC[C@]2(C(=O)NCC(=O)O)CC[C@]3(C)[C@H](CC[C@@H]4[C@@]5(C)Cc6c([nH]c7ccccc67)C(C)(C)[C@@H]5CC[C@]43C)[C@@H]12 | 3 (≈ 5.13 µM) | 3.53 (≈ 6.04 µM) | 8.7 (≈ 14.9 µM) | 0.67 (≈ 1.15 µM) | > 20 | 11.9 (≈ 20.4 µM) | 0.68 (≈ 1.16 µM) | 7 (≈ 12 µM) |  | 
14 | C=C(C)[C@@H]1CC[C@]2(C(=O)O)CC[C@]3(C)[C@H](CC[C@@H]4[C@@]5(C)Cc6c([nH]c7ccccc67)C(C)(C)[C@@H]5CC[C@]43C)[C@@H]12 | 6.01 (≈ 11.4 µM) | 7.6 (≈ 14.4 µM) | 5.15 (≈ 9.76 µM) | 6.7 (≈ 12.7 µM) | 10.3 (≈ 19.5 µM) | 10 (≈ 19 µM) | 6.9 (≈ 13.1 µM) | 8.86 (≈ 16.8 µM) |  | 
15 | C=C(C)[C@@H]1CC[C@]2(C(=O)O)CC[C@]3(C)[C@H](CC[C@@H]4[C@@]5(C)Cc6c([nH]c7ccc(Cl)cc67)C(C)(C)[C@@H]5CC[C@]43C)[C@@H]12 | 2.5 (≈ 4.45 µM) | 7.14 (≈ 12.7 µM) | 2.7 (≈ 4.8 µM) | 2.44 (≈ 4.34 µM) | 11.8 (≈ 20.9 µM) | 9.61 (≈ 17.1 µM) | 4.6 (≈ 8.18 µM) | 4.9 (≈ 8.72 µM) |  | 2
